Key:
[1] = tested on: Striatum; experiment: Drug uptake in Sprague-Dawley rat striatum assessed per cm'3 at 37 MBq, iv treated 45 mins after DAT inhibitor GBR-12909 challenge measured after 60 mins; format: ADME, organism-based; details: in vivo, 1 h
Procedure, shortened: (§1)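 This was the same rat after its baseline scan. It was pretreated with 1.5 mg/kg GBR12909 45 min before a second 37 MBq tracer injection, and dynamic PET acquisition ran 60 min from injection. Striatal uptake was given as %ID per cm³ for the 15, 30 and 60 min time-frames.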

[2] = tested on: Striatum; experiment: Drug uptake in Sprague-Dawley rat striatum assessed per cm'3 at 37 MBq, iv treated 45 mins after DAT inhibitor GBR-12909 challenge measured after 30 mins; format: ADME, organism-based; details: in vivo, 0.5 h; procedure, shortened: as §1
[3] = tested on: Striatum; experiment: Drug uptake in Sprague-Dawley rat striatum assessed per cm'3 at 37 MBq, iv after 4 mins; format: ADME, organism-based; details: in vivo
[4] = tested on: Striatum; experiment: Drug uptake in Sprague-Dawley rat striatum assessed per cm'3 at 37 MBq, iv treated 45 mins after DAT inhibitor GBR-12909 challenge measured after 15 mins; format: ADME, organism-based; details: in vivo, 0.25 h; procedure, shortened: as §1
[5] = tested on: Striatum; experiment: Drug uptake in Sprague-Dawley rat striatum assessed as reduction of striatal binding potential at 37 MBq, iv treated 45 mins after DAT inhibitor GBR-12909 challenge measured after 15 mins; format: ADME, organism-based; design: scale not given: the % may be the effect or the level left; details: in vivo, 0.25 h
Procedure, shortened: (§2)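 The same animal then received 1.5 mg/kg GBR12909 45 min before a second 37 MBq dose, followed by another 60 min scan. Striatal binding potential was read for the 15, 30 and 60 min time-frames, and the reduction was expressed in %.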

[6] = Ratio of drug uptake in striatum to cerebellum of Sprague-Dawley rat at 37 MBq, iv after 30 mins; format: ADME, organism-based; details: in vivo, 0.5 h
Procedure, shortened: (§3)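 Male Sprague–Dawley rat, baseline small-animal PET. Tracer given at 37 MBq (1 mCi), specific activity 67 GBq/µmol. Full dynamic scan for 60 min, acquisition starting with tracer injection. Read-out is the striatum/cerebellum radioactivity-concentration ratio, taken at the 15, 30 and 60 min time frames.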

[7] = tested on: Striatum; experiment: Drug uptake in Sprague-Dawley rat striatum assessed as reduction of striatal binding potential at 37 MBq, iv treated 45 mins after DAT inhibitor GBR-12909 challenge measured after 30 mins; format: ADME, organism-based; design: scale not given: the % may be the effect or the level left; details: in vivo, 0.5 h; procedure, shortened: as §2
[8] = tested on: Striatum; experiment: Drug uptake in Sprague-Dawley rat striatum assessed per cm'3 at 37 MBq, iv after 60 mins; format: ADME, organism-based; details: in vivo, 1 h
Procedure, shortened: (§4)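 Baseline small-animal PET in one male Sprague–Dawley rat: 37 MBq (1 mCi) tracer injected, and full dynamic acquisition started at injection and ran 60 min. Images were reconstructed and coregistered with MRI. Striatal uptake was given as %ID per cm³ for the 15, 30 and 60 min time-frames.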

[9] = Ratio of drug uptake in striatum to cerebellum of Sprague-Dawley rat at 37 MBq, iv treated 45 mins after DAT inhibitor GBR-12909 challenge measured after 30 mins; format: ADME, organism-based; details: in vivo, 0.5 h
Procedure, shortened: (§5)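 Same male Sprague–Dawley rat, rescanned after baseline. GBR12909 1.5 mg/kg given 45 min before a second 37 MBq tracer dose. Dynamic acquisition for 60 min, started at injection. Read-out is the striatum/cerebellum radioactivity-concentration ratio at the 15, 30 and 60 min time frames.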

[10] = Ratio of drug uptake in striatum to cerebellum of Sprague-Dawley rat at 37 MBq, iv treated 45 mins after DAT inhibitor GBR-12909 challenge measured after 15 mins; format: ADME, organism-based; details: in vivo, 0.25 h; procedure, shortened: as §5
[11] = tested on: Striatum; experiment: Drug uptake in Sprague-Dawley rat striatum assessed per cm'3 at 37 MBq, iv after 30 mins; format: ADME, organism-based; details: in vivo, 0.5 h; procedure, shortened: as §4
[12] = Ratio of drug uptake in striatum to cerebellum of Sprague-Dawley rat at 37 MBq, iv after 60 mins; format: ADME, organism-based; details: in vivo, 1 h; procedure, shortened: as §3
[13] = Ratio of drug uptake in striatum to cerebellum of Sprague-Dawley rat at 37 MBq, iv after 15 mins; format: ADME, organism-based; details: in vivo, 0.25 h; procedure, shortened: as §3
[14] = tested on: Striatum; experiment: Drug uptake in Sprague-Dawley rat striatum assessed as reduction of striatal binding potential at 37 MBq, iv treated 45 mins after DAT inhibitor GBR-12909 challenge measured after 60 mins; format: ADME, organism-based; design: scale not given: the % may be the effect or the level left; details: in vivo, 1 h; procedure, shortened: as §2
[15] = tested on: Striatum; experiment: Drug uptake in Sprague-Dawley rat striatum assessed per cm'3 at 37 MBq, iv after 15 mins; format: ADME, organism-based; details: in vivo, 0.25 h; procedure, shortened: as §4
[16] = Ratio of drug uptake in striatum to cerebellum of Sprague-Dawley rat at 37 MBq, iv treated 45 mins after DAT inhibitor GBR-12909 challenge measured after 60 mins; format: ADME, organism-based; details: in vivo, 1 h; procedure, shortened: as §5
[17] = biological target: Sodium-dependent dopamine transporter (Homo sapiens, UniProt Q01959); experiment: Inhibition of human dopamine transporter
Chain of Sodium-dependent dopamine transporter (Q01959 whole entry): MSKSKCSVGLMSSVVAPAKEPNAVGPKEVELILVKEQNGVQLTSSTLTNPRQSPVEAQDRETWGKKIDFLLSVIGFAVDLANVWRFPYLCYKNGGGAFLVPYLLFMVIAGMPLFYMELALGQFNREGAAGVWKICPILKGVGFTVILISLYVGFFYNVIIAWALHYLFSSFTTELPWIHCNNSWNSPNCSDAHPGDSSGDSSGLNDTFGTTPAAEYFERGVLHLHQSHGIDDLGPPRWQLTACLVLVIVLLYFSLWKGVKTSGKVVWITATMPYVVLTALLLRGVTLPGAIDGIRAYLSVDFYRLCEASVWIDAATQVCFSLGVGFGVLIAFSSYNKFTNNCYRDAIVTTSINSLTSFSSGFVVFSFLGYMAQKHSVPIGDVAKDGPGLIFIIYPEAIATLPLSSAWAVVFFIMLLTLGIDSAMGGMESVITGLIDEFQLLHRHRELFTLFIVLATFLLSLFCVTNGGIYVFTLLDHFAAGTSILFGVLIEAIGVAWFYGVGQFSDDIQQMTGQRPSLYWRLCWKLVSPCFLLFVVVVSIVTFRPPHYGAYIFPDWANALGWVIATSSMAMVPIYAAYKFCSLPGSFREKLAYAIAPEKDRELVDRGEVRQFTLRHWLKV

Row | Structure (SMILES) | Activity [1] [%ID] | Activity [2] [%ID] | Drug uptake [3] [%] | Activity [4] [%ID] | Activity [5] [%] | Ratio [6] | Activity [7] [%] | Activity [8] [%ID] | Ratio [9] | Ratio [10] | Activity [11] [%ID] | Ratio [12] | Ratio [13] | Activity [14] [%] | Activity [15] [%ID] | Ratio [16] | IC50 [17] [nM]
1 | Cc1ccc([C@H]2C[C@@H]3CC[C@H]([C@H]2C(=O)O[11CH3])N3CC#CCF)cc1 | 1.2 | 1.6 | 2.22 | 2.1 | 32 | 3.6 | 41 | 2.1 | 1.67 | 1.25 | 2.1 | 5 | 2.4 | 57 | 2 | 1.61 | 
2 | COC(=O)[C@H]1[C@@H](c2ccc(C)cc2)C[C@@H]2CC[C@H]1N2CC#CCF |  |  |  |  |  |  |  |  |  |  |  |  |  |  |  |  | 3

From ChEMBL document CHEMBL1152377, “[(11)C]PR04.MZ, a promising DAT ligand for low concentration imaging: Synthesis, efficient (11)C-O-methylation and initial small animal PET studies” (Bioorg Med Chem Lett, 2009)
